Reference: ChEMBL document CHEMBL1770092, “Novel N-chloroheterocyclic antimicrobials” (Bioorg Med Chem Lett, 2011)
Converted amounts (≈) assume the structure as drawn.

Assays:
Escherichia coli = assay: Antibacterial activity against Escherichia coli ATCC 25922 after 1 hr by modified CLSI M26-A method; format: functional; conditions: ATCC 25922, 1 h
In short: (§1)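 Minimum bactericidal or fungicidal concentration (µg/mL) by modified CLSI M26-A: isotonic buffered saline at pH 4 replaces Mueller–Hinton broth because chlorine reacts with broth components, and exposure is shortened from 24 h at 35 °C to 1 h at room temperature.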

Candida albicans = assay: Antifungal activity against Candida albicans ATCC 10231 after 1 hr by modified CLSI M26-A method; format: functional; conditions: ATCC 10231, 1 h; in short: as §1
[1] = Stability of the compound assessed as half life in aqueous buffer at 40 degC
Staphylococcus aureus = assay: Antibacterial activity against Staphylococcus aureus ATCC 29213 after 1 hr by modified CLSI M26-A method; format: functional; conditions: ATCC 29213, 1 h; in short: as §1

SMILES | MBC (Escherichia coli) [µg/mL] | MFC (Candida albicans) [µg/mL] | half-life [1] [days] | MBC (Staphylococcus aureus) [µg/mL]
CC1(C)CS(=O)(=O)CC(C)(C)N1Cl | 2 (≈ 8.86 µM) | 128 (≈ 567 µM) | > 113 | 1 (≈ 4.43 µM)
CC1(C)C(=O)N(CCS(=O)(=O)[O-])C(=O)N1Cl.[Na+] | 128 | 128 | 65 | 128
CC1(C)C(=O)N(CCCS(=O)(=O)[O-])C(=O)N1Cl.[Na+] | 16 | > 256 | > 14 | 32
CC1(C)C(=O)N(CCC[N+](C)(C)C)C(=O)N1Cl.[Cl-] | 128 | > 1020 | 4 | > 128
CC1(C)C(=O)N(CCCCC[N+](C)(C)C)C(=O)N1Cl.[Cl-] | 128 | > 1020 | 22 | 128
CC1(C)C(=O)N(CC[n+]2ccccc2)C(=O)N1Cl.[Cl-] |  |  | 4 | 
CC1(C)C(=O)N(CCS(=O)(=O)CCCS(=O)(=O)[O-])C(=O)N1Cl.[Cs+] | 256 | > 256 | > 7 | > 256
CN1C(=O)N(Cl)C(C)(C[N+](C)(C)C)C1=O.[Cl-] (stereo not drawn) | 16 | > 256 | 5 | 64
CC1(C)C(=O)N(CCS(=O)(=O)[O-])CC(=O)N1Cl.[Na+] | 128 | > 256 | 90 | 128
CC1(C)C(=O)N(CCO)CC(=O)N1Cl |  |  | < 1 | 
CC1(C)CC(CCO)OC(=O)N1Cl (stereo not drawn) |  |  | > 14 | 
CC1(C)CN(CCS(=O)(=O)[O-])C(=O)N1Cl.[Na+] | 32 | > 256 | > 92 | 64
CC1(C)CN(CCS(=O)(=O)CCCS(=O)(=O)[O-])C(=O)N1Cl.[Cs+] | 64 |  | > 112 | 32
CC(=O)[O-].CC1(C)CN(CC[N+](C)(C)C)C(=O)N1Cl | 512 |  | 126 | 128
CN1CC(C)(CO)N(Cl)C1=O (stereo not drawn) | 16 (≈ 89.6 µM) | 8 (≈ 44.8 µM) | > 58 | 16 (≈ 89.6 µM)
CC1(C)CC([N+](C)(C)C)CC(C)(C)N1Cl.[Cl-] | 16 | 256 | 28 | 8
CC1(C)CC(O)CC(C)(C)N1Cl | 1 (≈ 5.22 µM) | 32 (≈ 167 µM) | 32 | 4 (≈ 20.9 µM)
CC1(C)CC(=O)CC(C)(C)N1Cl | 1 (≈ 5.27 µM) | 32 (≈ 169 µM) | < 1 | 2 (≈ 10.5 µM)
CC1(C)CN(CCO)C(=O)C(C)(C)N1Cl | 1 (≈ 4.26 µM) | 8 (≈ 34.1 µM) |  | 2 (≈ 8.52 µM)
CC1(C)C(=O)N(CCS(=O)(=O)[O-])C(=O)C(C)(C)N1Cl.[Na+] | 128 | > 256 | 90 | 128
CC1(C)C(=O)N(CCCCO)C(C)(C)N1Cl | 2 (≈ 8.04 µM) | 256 (≈ 1030 µM) | > 92 | 2 (≈ 8.04 µM)
CC1(C)C(=O)N(CCCS(=O)(=O)[O-])C(C)(C)N1Cl.[Na+] | 4 | 16 | > 249 | 16
CC1(C)C(=O)N(CCCCS(=O)(=O)[O-])C(C)(C)N1Cl.[Na+] | 16 | 32 | > 84 | 8
CC1(C)C(=O)N(CCC[N+](C)(C)C)C(C)(C)N1Cl.[Cl-] | 4 | 32 | 111 | 2
CC1(C)C(=O)N(CCCCC[N+](C)(C)C)C(C)(C)N1Cl.[Cl-] | 2 | 16 | > 160 | 2
